Experimental data published in ChEMBL document CHEMBL3046604, “Synthesis and fungistatic activity of new groups of 2,4-dihydroxythiobenzoyl derivatives against phytopathogenic fungi” (J Agric Food Chem, 2003).

Experiments:
Rhizoctonia solani [1] = assay: Fungistatic activity against Rhizoctonia solani assessed as mycelial growth inhibition at 200 ug/ml after 4 to 8 days relative to control; type: functional; conditions: read-out: GI
Method in brief: (§1)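 Compound solutions or suspensions were diluted into PDA agar to final 200 or 20 µg/mL and poured into Petri dishes. Once the agar set, mycelium-covered agar disks of the fungus were placed at three sites on the surface. Linear colony growth was measured after 4-8 days, depending on the culture. Inhibition J = [(C − T)/C] × 100 versus untreated control, reported on a four-degree scale.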

Phytophthora cactorum [2] = assay: Fungistatic activity against Phytophthora cactorum assessed as mycelial growth inhibition at 200 ug/ml after 4 to 8 days relative to control; type: functional; conditions: read-out: GI; method in brief: as §1
Botrytis cinerea [3] = assay: Fungistatic activity against Botryotinia fuckeliana assessed as mycelial growth inhibition at 200 ug/ml after 4 to 8 days relative to control; type: functional; conditions: read-out: GI; method in brief: as §1
Blumeria graminis [4] = assay: Fungistatic activity against Blumeria graminis infested wheat seedling assessed as inhibition of fungal infection at 500 ug/ml applied as spray after 7 to 14 days under green house conditions relative to control; type: functional
Method in brief: (§2)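 Greenhouse test on healthy wheat seedlings with Erysiphe graminis. At the well-developed first-leaf stage, plants were sprayed with compound solution at 1000 or 500 µg/mL, 10 mL of solution per treatment, with three repeats in 9 cm paraffin cups.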

Botrytis cinerea [5] = assay: Fungistatic activity against Botryotinia fuckeliana assessed as mycelial growth inhibition at 20 ug/ml after 4 to 8 days relative to control; type: functional; conditions: read-out: GI; method in brief: as §1
Phytophthora cactorum [6] = assay: Fungistatic activity against Phytophthora cactorum assessed as mycelial growth inhibition at 20 ug/ml after 4 to 8 days relative to control; type: functional; conditions: read-out: GI; method in brief: as §1
Blumeria graminis [7] = assay: Fungistatic activity against Blumeria graminis infested wheat seedling assessed as inhibition of fungal infection at 1000 ug/ml applied as spray after 7 to 14 days under green house conditions relative to control; type: functional; method in brief: as §2
Fusarium culmorum [8] = assay: Fungistatic activity against Fusarium culmorum assessed as mycelial growth inhibition at 20 ug/ml after 4 to 8 days relative to control; type: functional; conditions: read-out: GI; method in brief: as §1
Alternaria alternata [9] = assay: Fungistatic activity against Alternaria alternata assessed as mycelial growth inhibition at 200 ug/ml after 4 to 8 days relative to control; type: functional; conditions: read-out: GI; method in brief: as §1
Rhizoctonia solani [10] = assay: Fungistatic activity against Rhizoctonia solani assessed as mycelial growth inhibition at 20 ug/ml after 4 to 8 days relative to control; type: functional; conditions: read-out: GI; method in brief: as §1
[11] = Lipophilicity, log K of the compound in methanol-water mixture by HPLC; type: physicochemical
Method in brief: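 Reversed-phase HPLC on a Hypersil BDS C18 column (5 µm, 150 × 4.6 mm) with UV detection at 320 nm. Samples were dissolved in methanol. Mobile phase was methanol at varying volume fractions in 10 mM acetate buffer pH 4, run at 1 mL/min and room temperature. Dead time was taken from injection of acetone dissolved in water.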

Fusarium culmorum [12] = assay: Fungistatic activity against Fusarium culmorum assessed as mycelial growth inhibition at 200 ug/ml after 4 to 8 days relative to control; type: functional; conditions: read-out: GI; method in brief: as §1
Alternaria alternata [13] = assay: Fungistatic activity against Alternaria alternata assessed as mycelial growth inhibition at 20 ug/ml after 4 to 8 days relative to control; type: functional; conditions: read-out: GI; method in brief: as §1

## CC(C)(C)c1cc(NC(=S)c2ccc(O)cc2O)no1
Rhizoctonia solani [1]
  inhibition of growth at 200 µg/mL: 41%
Phytophthora cactorum [2]
  inhibition of growth at 200 µg/mL: 61%
Botrytis cinerea [3]
  inhibition of growth at 200 µg/mL: 41%
Blumeria graminis [4]
  inhibition at 500 µg/mL: 0%
Botrytis cinerea [5]
  inhibition of growth at 20 µg/mL: 0%
Phytophthora cactorum [6]
  inhibition of growth at 20 µg/mL: 0%
Blumeria graminis [7]
  inhibition at 1000 µg/mL: 21%
Fusarium culmorum [8]
  inhibition of growth at 20 µg/mL: 21%
Alternaria alternata [9]
  inhibition of growth at 200 µg/mL: 61%
Rhizoctonia solani [10]
  inhibition of growth at 20 µg/mL: 0%
[11]
  log K: -0.302
Fusarium culmorum [12]
  inhibition of growth at 200 µg/mL: 61%
Alternaria alternata [13]
  inhibition of growth at 20 µg/mL: 21%

## Oc1ccc(C(=S)Nc2cc(C(F)(F)F)ccc2N2CCOCC2)c(O)c1
Rhizoctonia solani [1]
  inhibition of growth at 200 µg/mL: 0%
Phytophthora cactorum [2]
  inhibition of growth at 200 µg/mL: 41%
Botrytis cinerea [3]
  inhibition of growth at 200 µg/mL: 21%
Blumeria graminis [4]
  inhibition at 500 µg/mL: 0%
Botrytis cinerea [5]
  inhibition of growth at 20 µg/mL: 0%
Phytophthora cactorum [6]
  inhibition of growth at 20 µg/mL: 0%
Blumeria graminis [7]
  inhibition at 1000 µg/mL: 0%
Fusarium culmorum [8]
  inhibition of growth at 20 µg/mL: 0%
Alternaria alternata [9]
  inhibition of growth at 200 µg/mL: 21%
Rhizoctonia solani [10]
  inhibition of growth at 20 µg/mL: 0%
[11]
  log K: 0.035
Fusarium culmorum [12]
  inhibition of growth at 200 µg/mL: 21%
Alternaria alternata [13]
  inhibition of growth at 20 µg/mL: 0%

## CC(C)(C)c1nnc(NC(=S)c2ccc(O)cc2O)s1
Rhizoctonia solani [1]
  inhibition of growth at 200 µg/mL: 0%
Phytophthora cactorum [2]
  inhibition of growth at 200 µg/mL: 0%
Botrytis cinerea [3]
  inhibition of growth at 200 µg/mL: 0%
Blumeria graminis [4]
  inhibition at 500 µg/mL: 0%
Botrytis cinerea [5]
  inhibition of growth at 20 µg/mL: 0%
Phytophthora cactorum [6]
  inhibition of growth at 20 µg/mL: 0%
Blumeria graminis [7]
  inhibition at 1000 µg/mL: 21%
Fusarium culmorum [8]
  inhibition of growth at 20 µg/mL: 0%
Alternaria alternata [9]
  inhibition of growth at 200 µg/mL: 0%
Rhizoctonia solani [10]
  inhibition of growth at 20 µg/mL: 0%
[11]
  log K: -0.131
Fusarium culmorum [12]
  inhibition of growth at 200 µg/mL: 0%
Alternaria alternata [13]
  inhibition of growth at 20 µg/mL: 0%

## O=C(Nc1ccccc1)c1ccccc1NC(=S)c1ccc(O)cc1O
Rhizoctonia solani [1]
  inhibition of growth at 200 µg/mL: 61%
Phytophthora cactorum [2]
  inhibition of growth at 200 µg/mL: 61%
Botrytis cinerea [3]
  inhibition of growth at 200 µg/mL: 41%
Blumeria graminis [4]
  inhibition at 500 µg/mL: 0%
Botrytis cinerea [5]
  inhibition of growth at 20 µg/mL: 0%
Phytophthora cactorum [6]
  inhibition of growth at 20 µg/mL: 0%
Blumeria graminis [7]
  inhibition at 1000 µg/mL: 41%
Fusarium culmorum [8]
  inhibition of growth at 20 µg/mL: 0%
Alternaria alternata [9]
  inhibition of growth at 200 µg/mL: 61%
Rhizoctonia solani [10]
  inhibition of growth at 20 µg/mL: 21%
[11]
  log K: -0.37
Fusarium culmorum [12]
  inhibition of growth at 200 µg/mL: 61%
Alternaria alternata [13]
  inhibition of growth at 20 µg/mL: 0%

## Oc1ccc(C(=S)NC(=S)c2cccnc2)c(O)c1
Rhizoctonia solani [1]
  inhibition of growth at 200 µg/mL: 61%
Phytophthora cactorum [2]
  inhibition of growth at 200 µg/mL: 81%
Botrytis cinerea [3]
  inhibition of growth at 200 µg/mL: 81%
Blumeria graminis [4]
  inhibition at 500 µg/mL: 0%
Botrytis cinerea [5]
  inhibition of growth at 20 µg/mL: 0%
Phytophthora cactorum [6]
  inhibition of growth at 20 µg/mL: 0%
Blumeria graminis [7]
  inhibition at 1000 µg/mL: 21%
Fusarium culmorum [8]
  inhibition of growth at 20 µg/mL: 0%
Alternaria alternata [9]
  inhibition of growth at 200 µg/mL: 61%
Rhizoctonia solani [10]
  inhibition of growth at 20 µg/mL: 0%
[11]
  log K: 0.751
Fusarium culmorum [12]
  inhibition of growth at 200 µg/mL: 81%
Alternaria alternata [13]
  inhibition of growth at 20 µg/mL: 0%

## Oc1ccc(C(=S)NN=C2c3ccccc3-c3ccccc32)c(O)c1
Rhizoctonia solani [1]
  inhibition of growth at 200 µg/mL: 0%
Phytophthora cactorum [2]
  inhibition of growth at 200 µg/mL: 41%
Botrytis cinerea [3]
  inhibition of growth at 200 µg/mL: 21%
Blumeria graminis [4]
  inhibition at 500 µg/mL: 0%
Botrytis cinerea [5]
  inhibition of growth at 20 µg/mL: 0%
Phytophthora cactorum [6]
  inhibition of growth at 20 µg/mL: 0%
Blumeria graminis [7]
  inhibition at 1000 µg/mL: 0%
Fusarium culmorum [8]
  inhibition of growth at 20 µg/mL: 0%
Alternaria alternata [9]
  inhibition of growth at 200 µg/mL: 41%
Rhizoctonia solani [10]
  inhibition of growth at 20 µg/mL: 0%
[11]
  log K: 0.232
Fusarium culmorum [12]
  inhibition of growth at 200 µg/mL: 0%
Alternaria alternata [13]
  inhibition of growth at 20 µg/mL: 0%

## Oc1ccc(C(=S)NN=C(c2ccccc2)c2ccccc2)c(O)c1
Rhizoctonia solani [1]
  inhibition of growth at 200 µg/mL: 0%
Phytophthora cactorum [2]
  inhibition of growth at 200 µg/mL: 41%
Botrytis cinerea [3]
  inhibition of growth at 200 µg/mL: 0%
Blumeria graminis [4]
  inhibition at 500 µg/mL: 0%
Botrytis cinerea [5]
  inhibition of growth at 20 µg/mL: 0%
Phytophthora cactorum [6]
  inhibition of growth at 20 µg/mL: 0%
Blumeria graminis [7]
  inhibition at 1000 µg/mL: 21%
Fusarium culmorum [8]
  inhibition of growth at 20 µg/mL: 0%
Alternaria alternata [9]
  inhibition of growth at 200 µg/mL: 41%
Rhizoctonia solani [10]
  inhibition of growth at 20 µg/mL: 0%
[11]
  log K: 0.642
Fusarium culmorum [12]
  inhibition of growth at 200 µg/mL: 0%
Alternaria alternata [13]
  inhibition of growth at 20 µg/mL: 0%

## Oc1ccc(C(=S)Nc2ccc(OCc3ccccc3)cc2)c(O)c1
Rhizoctonia solani [1]
  inhibition of growth at 200 µg/mL: 41%
Phytophthora cactorum [2]
  inhibition of growth at 200 µg/mL: 41%
Botrytis cinerea [3]
  inhibition of growth at 200 µg/mL: 61%
Blumeria graminis [4]
  inhibition at 500 µg/mL: 0%
Botrytis cinerea [5]
  inhibition of growth at 20 µg/mL: 21%
Phytophthora cactorum [6]
  inhibition of growth at 20 µg/mL: 0%
Blumeria graminis [7]
  inhibition at 1000 µg/mL: 21%
Fusarium culmorum [8]
  inhibition of growth at 20 µg/mL: 0%
Alternaria alternata [9]
  inhibition of growth at 200 µg/mL: 61%
Rhizoctonia solani [10]
  inhibition of growth at 20 µg/mL: 0%
[11]
  log K: 0.423
Fusarium culmorum [12]
  inhibition of growth at 200 µg/mL: 21%
Alternaria alternata [13]
  inhibition of growth at 20 µg/mL: 0%
